This passage reports IC50, inhibition and Kd results from ChEMBL document CHEMBL3124858, “Drug design targeting protein-protein interactions (PPIs) using multiple ligand simultaneous docking (MLSD) and drug repositioning: discovery of raloxifene and bazedoxifene as novel inhibitors of IL-6/GP130 interface” (J Med Chem, 2014).

A short description of test [1]: Cytotoxicity against ER-negative human SUM159 cells assessed as cell viability after 72 hrs by MTT assay in presence of IL-6. The format is functional, cell-based. The note with it: SUM-159-PT. The method in brief: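 SUM159 (ER negative) seeded at 3,000 cells/well, given […] compound in triplicate with 10% FBS. Incubated 72 h at 37 °C, then MTT read-out, absorbance at 595 nm. IC50 from curve fitting.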
For orientation: Tetrazolium assays rely on reduction of a dye to a coloured formazan, in cell work by metabolically active cells.

The target in test [2] is LIFR/GP130 (Homo sapiens) (UniProt P40189+P42702). In words: Inhibition of LIFR/GP130 interaction in human PANC-1 cells assessed as inhibition of LIF-induced STAT3 phosphorylation at Y705 at 25 uM after 24 hrs by Western blot analysis. The format is cell-based.
The subject of test [3] is PANC-1. In words: Inhibition of IFN-gamma receptor/GP130 interaction in human PANC-1 cells assessed as inhibition of IFN-gamma-induced STAT1 phosphorylation at Y701 at 25 uM […] measured after 24 hrs by Western blot analysis. The format is cell-based. The method in brief: (§1)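 PANC-1 cells (GP130+, ER−) in DMEM/10% FBS, stimulated with 50 ng/ml IL-6 or IFN-γ for 30 min before compound (10-50µM range), then 24 h at 60-80% confluence with 10% FBS. Whole-cell extracts made in RIPA with protease inhibitors. Blotted for pSTAT3 (Tyr705), STAT3, pSTAT1 (Tyr701), STAT1 and GAPDH, with chemiluminescent detection.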
(In western blotting, separated proteins are transferred to a membrane and probed.)

The target in test [4] is T1, IL6Ralpha/GP130 (Homo sapiens) (UniProt P08887+P40189). In words: Inhibition of IL-6Ralpha/GP130 interaction in human PANC-1 cells assessed as inhibition of IL-6-induced STAT3 phosphorylation at Y705 at 25 uM […] measured after 24 hrs by Western blot analysis. The format is cell-based. The method in brief: as §1
A short description of test [5]: Cytotoxicity against human MIAPaCa2 cells assessed as cell viability. The note with it: MIA PaCa-2. The format is functional, cell-based.
For test [6], the target named is T1, IL6Ralpha/GP130 (Homo sapiens). In words: Inhibition of IL-6Ralpha/GP130 interaction in ER-negative human SUM159 cells overexpressing IL-6 assessed as inhibition of constitutive STAT3 phosphorylation at Y705 at 10 to 30 uM after 24 hrs by Western blot analysis. The format is cell-based. The method in brief: (§2)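 Constitutive STAT3 activity in SUM159 (ER negative) cells grown in DMEM/10% FBS. Compound (10-50µM) or DMSO added at 60-80% confluence with 10% FBS for 24 h. RIPA whole-cell lysates run on SDS-PAGE and immunoblotted overnight at 4 °C for pSTAT3 (Tyr705), STAT3 and GAPDH. Detection by chemiluminescence.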

Test [7] addresses T2, Interleukin-6 receptor subunit beta (Homo sapiens, UniProt P40189).
T2 sequence (P40189 whole entry): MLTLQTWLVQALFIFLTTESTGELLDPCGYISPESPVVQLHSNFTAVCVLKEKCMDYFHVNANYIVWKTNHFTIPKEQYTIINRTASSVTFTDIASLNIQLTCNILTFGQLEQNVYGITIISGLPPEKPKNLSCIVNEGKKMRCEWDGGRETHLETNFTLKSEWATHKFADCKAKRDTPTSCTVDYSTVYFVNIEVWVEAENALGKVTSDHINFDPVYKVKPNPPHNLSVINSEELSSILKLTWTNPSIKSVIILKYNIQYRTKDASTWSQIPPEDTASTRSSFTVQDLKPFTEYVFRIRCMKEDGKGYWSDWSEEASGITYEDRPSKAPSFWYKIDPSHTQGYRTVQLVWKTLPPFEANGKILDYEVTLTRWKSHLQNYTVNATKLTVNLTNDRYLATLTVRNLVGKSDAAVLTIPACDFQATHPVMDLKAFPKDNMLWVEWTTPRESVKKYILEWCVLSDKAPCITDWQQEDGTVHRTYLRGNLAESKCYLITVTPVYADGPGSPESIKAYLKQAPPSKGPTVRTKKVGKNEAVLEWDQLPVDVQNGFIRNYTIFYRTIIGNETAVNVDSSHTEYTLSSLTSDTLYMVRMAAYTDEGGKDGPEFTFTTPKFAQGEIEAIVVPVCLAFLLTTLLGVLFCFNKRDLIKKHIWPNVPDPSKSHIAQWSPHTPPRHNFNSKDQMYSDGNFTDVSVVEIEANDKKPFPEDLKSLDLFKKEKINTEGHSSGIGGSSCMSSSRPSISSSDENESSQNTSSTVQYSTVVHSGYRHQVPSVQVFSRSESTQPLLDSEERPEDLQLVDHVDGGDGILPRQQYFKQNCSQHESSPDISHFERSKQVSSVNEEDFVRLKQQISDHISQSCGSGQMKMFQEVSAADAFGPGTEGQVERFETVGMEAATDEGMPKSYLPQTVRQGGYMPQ
Kind of test: Binding affinity to GP130 (unknown origin) by surface plasmon resonance analysis.

Test [8] has as its target T1, IL6Ralpha/GP130 (Homo sapiens). Kind of test: Inhibition of IL-6Ralpha/GP130 interaction in ER-negative human SUM159 cells overexpressing IL-6 assessed as inhibition of constitutive STAT3 phosphorylation at Y705 at 15 to 50 uM after 24 hrs by Western blot analysis. The format is cell-based. The method in brief:
as §2

Calls of active or inactive are those of the source. The rule behind the calls is not given here.

T1 sequence (P08887 whole entry, looked up, one chain of several): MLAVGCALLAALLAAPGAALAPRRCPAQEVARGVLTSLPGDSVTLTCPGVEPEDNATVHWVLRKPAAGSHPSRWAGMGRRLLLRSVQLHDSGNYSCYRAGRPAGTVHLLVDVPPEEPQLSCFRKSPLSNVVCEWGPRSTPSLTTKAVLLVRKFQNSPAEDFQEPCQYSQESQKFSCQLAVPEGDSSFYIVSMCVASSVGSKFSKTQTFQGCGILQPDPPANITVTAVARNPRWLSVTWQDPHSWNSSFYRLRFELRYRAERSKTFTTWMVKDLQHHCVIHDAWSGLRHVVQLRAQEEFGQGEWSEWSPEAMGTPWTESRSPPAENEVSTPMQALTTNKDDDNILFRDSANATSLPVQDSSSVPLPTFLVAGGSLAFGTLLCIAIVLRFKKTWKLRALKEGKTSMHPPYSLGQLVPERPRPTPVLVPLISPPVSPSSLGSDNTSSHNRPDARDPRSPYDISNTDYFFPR
LIFR/GP130 (Homo sapiens), sequence (P42702 whole entry, looked up, one chain of several): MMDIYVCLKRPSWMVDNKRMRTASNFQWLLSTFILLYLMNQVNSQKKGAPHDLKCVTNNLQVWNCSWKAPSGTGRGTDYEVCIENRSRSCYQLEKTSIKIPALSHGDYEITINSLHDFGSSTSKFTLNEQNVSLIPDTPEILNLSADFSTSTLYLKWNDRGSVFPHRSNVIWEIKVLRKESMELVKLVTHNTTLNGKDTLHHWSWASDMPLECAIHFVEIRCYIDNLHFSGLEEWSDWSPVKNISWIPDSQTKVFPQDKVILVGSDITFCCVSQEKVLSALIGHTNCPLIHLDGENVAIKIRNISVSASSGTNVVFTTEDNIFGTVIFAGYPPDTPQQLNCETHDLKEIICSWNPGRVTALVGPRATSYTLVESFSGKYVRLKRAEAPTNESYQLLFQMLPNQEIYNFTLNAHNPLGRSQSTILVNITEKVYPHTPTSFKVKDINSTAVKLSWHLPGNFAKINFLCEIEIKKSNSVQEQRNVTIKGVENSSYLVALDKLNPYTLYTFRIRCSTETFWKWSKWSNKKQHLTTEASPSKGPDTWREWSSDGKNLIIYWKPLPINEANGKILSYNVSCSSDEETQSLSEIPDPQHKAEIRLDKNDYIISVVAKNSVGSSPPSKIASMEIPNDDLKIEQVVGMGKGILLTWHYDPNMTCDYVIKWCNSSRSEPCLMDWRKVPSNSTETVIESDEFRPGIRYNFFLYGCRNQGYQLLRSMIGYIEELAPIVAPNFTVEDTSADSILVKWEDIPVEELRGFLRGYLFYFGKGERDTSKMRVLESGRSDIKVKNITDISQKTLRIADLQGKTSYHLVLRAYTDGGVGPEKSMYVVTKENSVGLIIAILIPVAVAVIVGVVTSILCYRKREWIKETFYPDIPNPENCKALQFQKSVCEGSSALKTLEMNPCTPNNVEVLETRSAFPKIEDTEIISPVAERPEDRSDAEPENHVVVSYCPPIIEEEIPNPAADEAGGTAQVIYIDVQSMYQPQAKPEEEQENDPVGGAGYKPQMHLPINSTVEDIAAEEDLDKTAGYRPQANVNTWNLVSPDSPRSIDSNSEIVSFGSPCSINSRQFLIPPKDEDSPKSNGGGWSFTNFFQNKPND

Regarding `Cc1c(-c2ccc(O)cc2)n(Cc2ccc(OCCN3CCCCCC3)cc2)c2ccc(O)cc12` [BAZEDOXIFENE], the IC50 – broadly, the concentration at which inhibition is half-maximal – in test [1] came out at 24.9 µM; in test [5] it was 9.7 µM. Moreover, the inhibition result in test [2] and in test [3] was “inactive” in each case. Also, the inhibition entry in test [4] and in test [6] was “Active” in each case.

Take `CCCCC1=C(C)C(=O)[C@](C)(CN2c3ccccc3[C@]3(O)CCOC23)C1=O` (stereo partly drawn) [MADINDOLINE A]: the IC50 in test [1] was greater than 250 µM. In addition, the Kd (in general, the constant that tells how readily two partners part at equilibrium) in test [7] was 288 µM.

`O=C(c1ccc(OCCN2CCCCC2)cc1)c1c(-c2ccc(O)cc2)sc2cc(O)ccc12` [RALOXIFENE]: the inhibition result in test [8] is “Active”. The 50% inhibitory concentration (IC50) is 43.2 µM in test [1] and 26.3 µM in test [5]. For the same compound, the inhibition entry in test [2] and in test [3] was “inactive” each time.
